{"source": "paper PMC5322940", "about": "(Cell, 2016)", "biological_target": "CB1 protein (Homo sapiens, UniProt P21554, D324T/DEL307-313/E273K/E323T/H320Y/I317L/I319V/INS325[…]/K326D/Q314A/Q328R/R331I/R340E/S316A/T210A/T283V/T321G/T330A/V329G)", "experiment": "Affinity mass spectrometry analysis of AM6538", "type": "binding", "conditions": "CB1 protein co-purified with AM6538", "in_short": "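CB1–flavodoxin fusion expressed in HEK293F and purified in DDM/CHS. Membranes took up 20 µM test compound (3 h, 4 °C), then iodoacetamide; wash and elution buffers also carried test compound. Co-purified complex was desalted on G-25 to strip free ligand. About 1 µg was ultrafiltered (30 kDa cutoff, 13,000 g, 10 min, 4 °C) in 150 mM ammonium acetate, 0.02% DDM, 0.004% CHS; retained complex collected.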"}
{"smiles": "Cc1c(C(=O)NN2CCCCC2)nn(-c2ccc(Cl)cc2Cl)c1-c1ccc(C#CCCO[N+](=O)[O-])cc1", "note": "[AM6538, 4-(4-(1-(2,4-dichlorophenyl)-4-methyl-3-(piperidin-1-ylcarbamoyl)-1H-pyrazol-5-yl)phenyl)but-3-yn-1-yl nitrate]", "values": [{"measurement": "Covalent modification of CB1 cysteine residues", "value": "no evidence of covalent modification"}]}
